From ChEMBL document CHEMBL1127493, “Glycylcyclines. 1. A new generation of potent antibacterial agents through modification of 9-aminotetracyclines” (1994)
Values after ≈ are worked out from the molar mass of the structure shown.

Tests used:
Type in all cases: functional
Escherichia coli [1] = experiment: In vitro minimum inhibitory concentration against Escherichia coli J3272 (tet D efflux).
In short: (§1)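 Agar dilution on Mueller–Hinton II agar; inoculum (1-5) × 10^5 CFU/mL; antibiotic concentrations 32–0.004 µg/mL; plates incubated 18 h at 35 °C in forced-air incubator. MIC taken as lowest concentration inhibiting growth of the test organism (tetracycline-sensitive and tetracycline-resistant strains).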

Staphylococcus aureus [2] = experiment: In vitro minimum inhibitory concentration against Staphylococcus aureus UBMS 90-3 (sensitive).; in short: as §1
Escherichia coli [3] = experiment: In vitro minimum inhibitory concentration against Escherichia coli J3272 (tet C efflux).; in short: as §1
Staphylococcus aureus [4] = experiment: In vitro minimum inhibitory concentration against Staphylococcus aureus smith (sensitive).; in short: as §1
Escherichia coli [5] = experiment: In vitro minimum inhibitory concentration against Escherichia coli UBMS 90-5 (sensitive).; in short: as §1
Escherichia coli [6] = experiment: In vitro minimum inhibitory concentration against Escherichia coli PRP-1 (tet A efflux).; in short: as §1
Staphylococcus aureus [7] = experiment: In vitro minimum inhibitory concentration against Staphylococcus aureus UBMS 88-7 (tet K efflux).; in short: as §1
Staphylococcus aureus [8] = experiment: In vitro minimum inhibitory concentration against Staphylococcus aureus UBMS 90-1 (tet M ribosomal protection).; in short: as §1
Escherichia coli [9] = experiment: In vitro minimum inhibitory concentration against Escherichia coli UBMS 90-4 (tet M ribosomal protection).; in short: as §1
Escherichia coli [10] = experiment: In vitro minimum inhibitory concentration against Escherichia coli UBMS 88-1 (tet B efflux).; in short: as §1
Enterococcus faecalis = experiment: In vitro minimum inhibitory concentration against Enterococcus faecalis ATCC 29212.; in short: as §1

Row | SMILES | MIC (Escherichia coli [1]) [µg/mL] | MIC (Staphylococcus aureus [2]) [µg/mL] | MIC (Escherichia coli [3]) [µg/mL] | MIC (Staphylococcus aureus [4]) [µg/mL] | MIC (Escherichia coli [5]) [µg/mL] | MIC (Escherichia coli [6]) [µg/mL] | MIC (Staphylococcus aureus [7]) [µg/mL] | MIC (Staphylococcus aureus [8]) [µg/mL] | MIC (Escherichia coli [9]) [µg/mL] | MIC (Escherichia coli [10]) [µg/mL] | MIC (Enterococcus faecalis) [µg/mL]
1 | CN(C)c1ccc(O)c2c1C[C@H]1C[C@H]3[C@H](N(C)C)C(O)=C(C(N)=O)C(=O)[C@@]3(O)C(O)=C1C2=O [MINOCYCLINE] | 8 (≈ 17.5 µM) | 0.12 (≈ 0.262 µM) | 4 (≈ 8.74 µM) | 0.12 (≈ 0.262 µM) | 1 (≈ 2.19 µM) | 4 (≈ 8.74 µM) | 0.25 (≈ 0.546 µM) | 4 (≈ 8.74 µM) | > 32 | 16 (≈ 35 µM) | 
2 | CN(C)CC(=O)Nc1cc(I)c2c(c1O)C(=O)C1=C(O)[C@]3(O)C(O)=C(C(N)=O)C(=O)[C@@H](N(C)C)C3CC1C2.Cl (some centres not stated) | 0.5 | 0.12 | 4 | 0.25 | 2 | 8 | 4 | 0.5 | 1 | 1 | 0.06
3 | CC(=O)Nc1cc(I)c2c(c1O)C(O)=C1C(=O)[C@]3(O)C(O)=C(C(N)=O)C(=O)[C@@H](N(C)C)C3CC1C2.O=S(=O)(O)O (some centres not stated) |  | 0.12 | > 128 | 0.12 | 16 | > 128 | 16 | 1 | > 128 | > 128 | 0.25
4 | CN(C)[C@@H]1C(O)=C(C(N)=O)C(=O)[C@@]2(O)C(O)=C3C(=O)c4c(O)cccc4[C@@](C)(O)[C@H]3C[C@@H]12 [TETRACYCLINE] | 32 (≈ 72 µM) | 0.25 (≈ 0.563 µM) | > 32 | 0.25 (≈ 0.563 µM) | 1 (≈ 2.25 µM) | 32 (≈ 72 µM) | > 32 | > 32 | > 32 | > 32 | 
5 | CN(C)[C@@H]1C(=O)C(C(N)=O)=C(O)[C@@]2(O)C(=O)C3=C(O)c4c(O)c(NC=O)cc(I)c4CC3CC12.O=S(=O)(O)O (some centres not stated) |  | 0.03 | > 32 | 0.03 | 0.5 | > 32 | 16 | 4 | 32 | > 32 | 0.25
6 | CC(=O)Nc1ccc2c(c1O)C(O)=C1C(=O)[C@]3(O)C(O)=C(C(N)=O)C(=O)[C@@H](N(C)C)C3CC1C2.O=S(=O)(O)O (some centres not stated) | 0.5 | 0.12 | > 32 | 0.12 | 8 | > 32 | 32 | 2 | 8 | > 32 | 0.25
7 | CCN(CC)c1cc(NC=O)c(O)c2c1CC1CC3[C@H](N(C)C)C(=O)C(C(N)=O)=C(O)[C@@]3(O)C(=O)C1=C2O (some centres not stated) |  | 0.03 (≈ 0.0568 µM) | 32 (≈ 60.5 µM) | 0.03 (≈ 0.0568 µM) | 0.5 (≈ 0.946 µM) | 32 (≈ 60.5 µM) | 0.25 (≈ 0.473 µM) | 0.5 (≈ 0.946 µM) | 8 (≈ 15.1 µM) | 16 (≈ 30.3 µM) | 0.06 (≈ 0.114 µM)
8 | CN(C)[C@@H]1C(=O)C(C(N)=O)=C(O)[C@@]2(O)C(=O)C3=C(O)c4c(ccc(NC=O)c4O)CC3CC12.O=S(=O)(O)O (some centres not stated) |  | < 0.015 | > 32 | 0.03 | 0.25 | > 32 | > 32 | 1 | 1 | 32 | 0.06
9 | CCN(CC)c1cc(N)c(O)c2c1CC1CC3[C@H](N(C)C)C(=O)C(C(N)=O)=C(O)[C@@]3(O)C(=O)C1=C2O.Cl (some centres not stated) |  | 0.03 | 4 | 0.03 | 1 | 2 | 0.06 | 2 | 32 | 2 | 0.12
